Experimental findings from ChEMBL document CHEMBL1144153, “Conjugates of the fungal cytotoxin illudin M with improved tumour specificity” (Bioorg Med Chem, 2008) are described below.

Activity calls are given as the source filed them. No cut-off for these calls is given here.

The subject of data set [1] is HFF. The data set can be described thus: Induction of apoptosis in HFF cells assessed as sub-diploid DNA content at 1 uM after 120 hrs by FACS relative to control. The note with it: human. In kind it is cell-based. Put shortly:
(§1)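 Panc-1 and HT-29 cells (RPMI-1640) or foreskin fibroblasts (DMEM), 10% FCS, 37 °C, were compound-treated. Supernatants were pooled with PBS-washed, trypsinised cells, then lysed in hypotonic 0.1% sodium citrate / 0.1% Triton X-100 with 50 µg/mL propidium iodide. Flow cytometry scored the sub-diploid nuclear fraction as apoptotic, relative to untreated controls. Means of three independent experiments.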
A general note: Flow cytometry measures light scatter and fluorescence of single cells or particles in a stream.

The subject of data set [2] is HT-29. The data set is described as follows: Cytotoxicity against human HT-29 cells assessed as viable cells at 1 uM after 120 hrs by trypan blue exclusion assay relative to control. The note with it: HT-29, 120 h, read-out: Activity. In kind it is functional. A digest of the protocol: (§2)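 Panc-1 and HT-29 cells were grown in RPMI-1640, and foreskin fibroblasts in DMEM, each with 10% FCS plus penicillin/streptomycin at 37 °C and 5% CO2. Cells were exposed to compound (0.01–10 µM range) for up to 120 h, harvested and stained with Trypan blue. Unstained cells were counted in a Neubauer chamber relative to untreated controls (100%). Means of three independent experiments ± SD.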

In data set [3] the test system is PANC-1. The data set is described as follows: Induction of apoptosis in human PANC1 cells assessed as sub-diploid DNA content at 1 uM after 96 hrs by FACS relative to control. In kind it is functional. Put shortly:
as §1

Data set [4] in a line: Cytotoxicity against HFF cells assessed as viable cells at 1 uM after 120 hrs by trypan blue exclusion assay relative to control. The note with it: human, read-out: Activity. In kind it is cell-based. A digest of the protocol: as §2
Data set [5] concerns HT-29. The data set is described as follows: Induction of apoptosis in human HT-29 cells assessed as sub-diploid DNA content at 1 uM after 120 hrs by FACS relative to control. It counts as functional. A digest of the protocol: as §1
Data set [6] has as its system PANC-1. The data set can be described thus: Cytotoxicity against human PANC1 cells assessed as viable cells at 1 uM after 120 hrs by trypan blue exclusion assay relative to control. It counts as functional. The following applies: PANC-1, 120 h, read-out: Activity. Put shortly: as §2
Data set [7] deals with PANC-1. The data set is described as follows: Induction of apoptosis in human PANC1 cells assessed as sub-diploid DNA content at 1 uM after 120 hrs by FACS relative to control. In kind it is functional. Put shortly:
as §1

Data set [8] concerns HT-29. The data set can be described thus: Induction of apoptosis in human HT-29 cells assessed as sub-diploid DNA content at 1 uM after 96 hrs by FACS relative to control. In kind it is functional. Put shortly: as §1
In data set [9] the test system is MCF7. The data set is described as follows: Antiproliferative activity against human MCF7 cells at 1 to 10 uM after 24 to 48 hrs by MTT assay. In kind it is functional. On the technique in general: Tetrazolium assays rely on reduction of a dye to a coloured formazan, in cell work by metabolically active cells.
In data set [10] the test system is MDA-MB-231. The data set can be described thus: Antiproliferative activity against human MDA-MB-231 cells at 1 to 10 uM after 24 to 48 hrs by MTT assay. In kind it is functional.
Data set [11] concerns PANC-1. The data set can be described thus: Cytotoxicity against human PANC1 cells assessed as viable cells at 1 uM after 48 hrs by trypan blue exclusion assay relative to control. It counts as functional. The note with it: PANC-1, 48 h, read-out: Activity. A digest of the protocol:
as §2

The test system of data set [12] is PANC-1. The data set can be described thus: Cytotoxicity against human PANC1 cells up to 10 uM by trypan blue exclusion assay. It counts as functional, cell-based. A digest of the protocol:
(§3)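 Cells grown in RPMI-1640 with 10% FCS, penicillin and streptomycin at 37 °C, 5% CO2. Exposed to 0.01–10 µM for up to 120 h (24–120 h time course). Harvested, stained with Trypan blue, and unstained cells counted in a Neubauer chamber. Counts expressed relative to untreated controls (100%). Means of three independent experiments.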

Data set [13] has as its system HT-29. The data set is described as follows: Cytotoxicity against human HT-29 cells up to 10 uM by trypan blue exclusion assay. It counts as functional, cell-based. Put shortly: as §3
Data set [14] deals with HT-29. The data set is described as follows: Cytotoxicity against human HT-29 cells assessed as viable cells at 1 uM after 48 hrs by trypan blue exclusion assay relative to control. The following applies: HT-29, 48 h, read-out: Activity. It counts as functional. A digest of the protocol: as §2
Data set [15] in a line: Cytotoxicity against HFF cells assessed as viable cells at 1 uM after 48 hrs by trypan blue exclusion assay relative to control. In kind it is cell-based. The note with it: human, read-out: Activity. A digest of the protocol: as §2
The test system of data set [16] is PANC-1. The data set can be described thus: Induction of apoptosis in human PANC1 cells assessed as sub-diploid DNA content at 0.1 uM by FACS. In kind it is functional, cell-based. A digest of the protocol: as §1

`CC/C=C\C/C=C\C/C=C\C/C=C\C/C=C\C/C=C\CCC(=O)O[C@@H]1C2=C(C)C3(CC3)[C@@](C)(O)C(=O)C2=CC1(C)C` [DOCOSAHEXAENOYL ILLUDIN M]: the Activity in data set [1] was 4.4%; in data set [3], less than 10%; in data set [5], 1.9%; in data set [7], 2.6%; in data set [8], less than 10%. The results for the viability at 1 µM in [2] and in [6] were 111% and 103%, respectively. Also, the viability at 120 h, 1 µM in [4] was determined as 80%.
On to `CC1=C(CO)C2=C(C)C3(CC3)[C@@](C)(O)C(=O)C2=C1` [IROFULVEN], for which the Activity in data set [9] and in data set [10] was 70% throughout.
Take `CC1=C2C(=CC(C)(C)[C@@H]2OC(=O)C2C3CCC(O3)C2C(=O)O[C@@H]2C3=C(C)C4(CC4)[C@@](C)(O)C(=O)C3=CC2(C)C)C(=O)[C@](C)(O)C12CC2` (stereo partly drawn) [BIS(ILLUDINYL M) ENDOTHALLATE]: the Activity in [1] came to 33.1%; in [5], 52.9%; in data set [7], 74%. Moreover, the viability at 1 µM was 33% in data set [11], 3% in data set [2], 6.4% in data set [6] and 26% in data set [14]. Moreover, the viability at 120 h, 1 µM in data set [4] is 49.3%. In addition, the outcome in [12] and in [13] was Active.
Take `CC1=C2C(=CC(C)(C)[C@@H]2OC(=O)c2ccc(-c3ccc(C(=O)O[C@@H]4C5=C(C)C6(CC6)[C@@](C)(O)C(=O)C5=CC4(C)C)cn3)nc2)C(=O)[C@](C)(O)C12CC2`: the Activity in [1] is listed as 14.3%. Moreover, the viability at 120 h, 1 µM in data set [4] was found to be 47.8%. The viability at 48 h, 1 µM in data set [15] amounted to 62%. Moreover, the result in data set [12] and in data set [13] was Active.
With `CC1=C2C(=CC(C)(C)[C@@H]2O)C(=O)[C@](C)(O)C12CC2` [ILLUDIN M], the Activity in [1] is given as 88.9%; in [5], 47.9%; in [7] it was 86%. Moreover, the viability at 1 µM was 42% in data set [11], 3.8% in data set [2], 12.3% in [6] and 26% in data set [14]. For the same compound, the viability at 120 h, 1 µM in data set [4] came to 28.1%. Besides, the result in data set [16] was Active. The viability at 48 h, 1 µM in data set [15] stood at 39%.
Turning to `CC1=C2C(=CC(C)(C)[C@@H]2OC(=O)CCCc2ccc(N(CCCl)CCCl)cc2)C(=O)[C@](C)(O)C12CC2`, the Activity in data set [1] was 9.5%; in data set [3], less than 10%; in data set [5] it was 6%; in data set [7], 36.8%; in [8], less than 10%. Besides, the viability at 1 µM in [2] amounted to 42.7%; in data set [6] it was 20%. Besides, the viability at 120 h, 1 µM in data set [4] came to 47.5%.
